Experimental data published in ChEMBL document CHEMBL1158564, “Synthesis and biological evaluation of 1,4-diazepane derivatives as T-type calcium channel blockers” (Bioorg Med Chem Lett, 2010).

What was measured:
[1] = target: T1, Voltage-dependent T-type calcium channel subunit alpha-1G (Homo sapiens, UniProt O43497); assay: Inhibition of T-type calcium channel alpha1G expressed in human HEK293 cells assessed as inhibition of KCl-induced increase in calcium level at 10 uM after 60 mins by FDSS6000 assay
[2] = target: Voltage-dependent N-type calcium channel subunit alpha-1B (Homo sapiens, UniProt Q00975); assay: Inhibition of N-type calcium channel Alpha-1B
[3] = target: T1, Voltage-dependent T-type calcium channel subunit alpha-1G; assay: Inhibition of T-type calcium channel alpha1G expressed in human HEK293 cells assessed as inhibition of peak currents by whole-cell patch-clamp method; format: cell-based
Procedure, shortened: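 Whole-cell recording of α1G T-type Ca²⁺ currents, evoked every 15 s by a 50 ms depolarizing step from −100 mV to −30 mV. Peak-current inhibition was measured across compound concentrations. IC50 was obtained by fitting raw data to dose–response curves.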

[4] = target: Voltage-gated inwardly rectifying potassium channel KCNH2 (Homo sapiens, UniProt Q12809); assay: Inhibition of human ERG
[5] = Cmax in po dosed rat; format: ADME, organism-based; design: route oral; settings: in vivo
Procedure, shortened: (§1)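 Rat plasma pharmacokinetics after intravenous (n = 4) or oral (n = 3) dosing. Brain-to-plasma ratio, Cmax, Tmax, half-life, Vdss and oral bioavailability were derived per route. Values are given as mean with standard deviation.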

[6] = Half life in iv dosed rat; format: ADME, organism-based; settings: in vivo
Procedure, shortened: as §1

[7] = Half life in po dosed rat; format: ADME, organism-based; settings: in vivo
Procedure, shortened: as §1

[8] = Oral bioavailability in rat; format: ADME, organism-based; settings: in vivo
Procedure, shortened: as §1

[9] = Tmax in po dosed rat; format: ADME, organism-based; settings: in vivo
Procedure, shortened: as §1

[10] = Ratio of drug level in brain to plasma in po dosed rat; format: ADME, organism-based; settings: read-out: BPR
Procedure, shortened: as §1

[11] = Volume of distribution at steady state in iv dosed rat; format: ADME, organism-based; settings: in vivo, read-out: Vdss
Procedure, shortened: as §1

[12] = Ratio of drug level in brain to plasma in iv dosed rat; format: ADME, organism-based; settings: read-out: BPR
Procedure, shortened: as §1

T1 sequence (O43497 whole entry): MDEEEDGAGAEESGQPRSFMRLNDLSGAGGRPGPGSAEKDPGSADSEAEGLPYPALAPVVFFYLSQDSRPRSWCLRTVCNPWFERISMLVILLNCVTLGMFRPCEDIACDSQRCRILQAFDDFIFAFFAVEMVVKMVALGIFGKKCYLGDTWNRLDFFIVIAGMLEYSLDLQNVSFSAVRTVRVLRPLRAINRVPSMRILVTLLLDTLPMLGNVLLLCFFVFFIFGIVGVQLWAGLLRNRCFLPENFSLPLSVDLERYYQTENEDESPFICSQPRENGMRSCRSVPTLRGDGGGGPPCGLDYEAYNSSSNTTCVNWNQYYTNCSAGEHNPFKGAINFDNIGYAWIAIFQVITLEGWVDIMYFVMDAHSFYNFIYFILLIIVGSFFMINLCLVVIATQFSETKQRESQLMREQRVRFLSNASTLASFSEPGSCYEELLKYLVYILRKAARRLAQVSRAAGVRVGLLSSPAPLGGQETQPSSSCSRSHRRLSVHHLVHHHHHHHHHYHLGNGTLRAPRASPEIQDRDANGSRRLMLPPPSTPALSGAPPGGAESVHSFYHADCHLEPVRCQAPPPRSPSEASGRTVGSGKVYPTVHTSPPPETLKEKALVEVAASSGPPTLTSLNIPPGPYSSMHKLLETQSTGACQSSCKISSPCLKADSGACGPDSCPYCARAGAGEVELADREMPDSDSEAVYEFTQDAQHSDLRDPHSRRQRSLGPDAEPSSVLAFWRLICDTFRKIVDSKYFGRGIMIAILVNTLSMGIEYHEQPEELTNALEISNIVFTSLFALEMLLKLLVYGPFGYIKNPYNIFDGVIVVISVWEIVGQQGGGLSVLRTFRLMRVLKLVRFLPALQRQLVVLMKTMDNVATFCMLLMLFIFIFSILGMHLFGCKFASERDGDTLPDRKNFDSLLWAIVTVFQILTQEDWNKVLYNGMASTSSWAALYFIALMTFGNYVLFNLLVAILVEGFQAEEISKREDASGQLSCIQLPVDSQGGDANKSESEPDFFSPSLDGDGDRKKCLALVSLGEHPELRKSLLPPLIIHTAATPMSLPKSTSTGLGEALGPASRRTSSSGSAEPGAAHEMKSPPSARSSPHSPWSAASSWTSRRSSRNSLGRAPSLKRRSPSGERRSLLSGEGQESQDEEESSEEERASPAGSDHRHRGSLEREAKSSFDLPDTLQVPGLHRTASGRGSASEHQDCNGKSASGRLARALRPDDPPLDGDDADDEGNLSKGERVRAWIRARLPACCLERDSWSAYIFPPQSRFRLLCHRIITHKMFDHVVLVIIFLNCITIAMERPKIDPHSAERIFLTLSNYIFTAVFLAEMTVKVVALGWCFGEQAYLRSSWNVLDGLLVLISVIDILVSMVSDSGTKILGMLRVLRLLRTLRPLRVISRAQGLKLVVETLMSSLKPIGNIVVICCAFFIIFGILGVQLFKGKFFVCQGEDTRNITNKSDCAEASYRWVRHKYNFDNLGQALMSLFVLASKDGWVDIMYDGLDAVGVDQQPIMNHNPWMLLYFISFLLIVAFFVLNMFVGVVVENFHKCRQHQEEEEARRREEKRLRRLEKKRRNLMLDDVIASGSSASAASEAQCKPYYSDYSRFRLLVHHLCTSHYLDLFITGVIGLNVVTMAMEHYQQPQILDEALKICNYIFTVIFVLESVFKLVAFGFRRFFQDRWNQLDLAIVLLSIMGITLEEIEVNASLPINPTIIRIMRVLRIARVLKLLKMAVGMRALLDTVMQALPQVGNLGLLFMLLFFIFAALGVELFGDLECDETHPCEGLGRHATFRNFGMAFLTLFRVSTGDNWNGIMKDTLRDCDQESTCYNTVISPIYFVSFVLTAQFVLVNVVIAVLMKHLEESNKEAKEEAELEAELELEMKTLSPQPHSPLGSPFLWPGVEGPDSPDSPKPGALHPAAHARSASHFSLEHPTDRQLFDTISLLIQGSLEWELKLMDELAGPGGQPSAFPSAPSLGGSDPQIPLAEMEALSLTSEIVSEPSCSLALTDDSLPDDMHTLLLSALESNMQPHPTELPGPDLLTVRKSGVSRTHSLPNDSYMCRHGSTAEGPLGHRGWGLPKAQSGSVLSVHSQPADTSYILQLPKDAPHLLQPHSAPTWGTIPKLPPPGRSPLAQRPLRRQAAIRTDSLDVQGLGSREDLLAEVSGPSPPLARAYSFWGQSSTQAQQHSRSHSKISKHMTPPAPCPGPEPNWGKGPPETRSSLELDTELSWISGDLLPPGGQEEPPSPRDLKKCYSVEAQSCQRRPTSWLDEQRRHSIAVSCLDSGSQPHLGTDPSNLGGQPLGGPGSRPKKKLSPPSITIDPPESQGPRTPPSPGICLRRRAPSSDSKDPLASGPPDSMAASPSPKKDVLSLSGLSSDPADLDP
Chain of Voltage-dependent N-type calcium channel subunit alpha-1B (Q00975 whole entry): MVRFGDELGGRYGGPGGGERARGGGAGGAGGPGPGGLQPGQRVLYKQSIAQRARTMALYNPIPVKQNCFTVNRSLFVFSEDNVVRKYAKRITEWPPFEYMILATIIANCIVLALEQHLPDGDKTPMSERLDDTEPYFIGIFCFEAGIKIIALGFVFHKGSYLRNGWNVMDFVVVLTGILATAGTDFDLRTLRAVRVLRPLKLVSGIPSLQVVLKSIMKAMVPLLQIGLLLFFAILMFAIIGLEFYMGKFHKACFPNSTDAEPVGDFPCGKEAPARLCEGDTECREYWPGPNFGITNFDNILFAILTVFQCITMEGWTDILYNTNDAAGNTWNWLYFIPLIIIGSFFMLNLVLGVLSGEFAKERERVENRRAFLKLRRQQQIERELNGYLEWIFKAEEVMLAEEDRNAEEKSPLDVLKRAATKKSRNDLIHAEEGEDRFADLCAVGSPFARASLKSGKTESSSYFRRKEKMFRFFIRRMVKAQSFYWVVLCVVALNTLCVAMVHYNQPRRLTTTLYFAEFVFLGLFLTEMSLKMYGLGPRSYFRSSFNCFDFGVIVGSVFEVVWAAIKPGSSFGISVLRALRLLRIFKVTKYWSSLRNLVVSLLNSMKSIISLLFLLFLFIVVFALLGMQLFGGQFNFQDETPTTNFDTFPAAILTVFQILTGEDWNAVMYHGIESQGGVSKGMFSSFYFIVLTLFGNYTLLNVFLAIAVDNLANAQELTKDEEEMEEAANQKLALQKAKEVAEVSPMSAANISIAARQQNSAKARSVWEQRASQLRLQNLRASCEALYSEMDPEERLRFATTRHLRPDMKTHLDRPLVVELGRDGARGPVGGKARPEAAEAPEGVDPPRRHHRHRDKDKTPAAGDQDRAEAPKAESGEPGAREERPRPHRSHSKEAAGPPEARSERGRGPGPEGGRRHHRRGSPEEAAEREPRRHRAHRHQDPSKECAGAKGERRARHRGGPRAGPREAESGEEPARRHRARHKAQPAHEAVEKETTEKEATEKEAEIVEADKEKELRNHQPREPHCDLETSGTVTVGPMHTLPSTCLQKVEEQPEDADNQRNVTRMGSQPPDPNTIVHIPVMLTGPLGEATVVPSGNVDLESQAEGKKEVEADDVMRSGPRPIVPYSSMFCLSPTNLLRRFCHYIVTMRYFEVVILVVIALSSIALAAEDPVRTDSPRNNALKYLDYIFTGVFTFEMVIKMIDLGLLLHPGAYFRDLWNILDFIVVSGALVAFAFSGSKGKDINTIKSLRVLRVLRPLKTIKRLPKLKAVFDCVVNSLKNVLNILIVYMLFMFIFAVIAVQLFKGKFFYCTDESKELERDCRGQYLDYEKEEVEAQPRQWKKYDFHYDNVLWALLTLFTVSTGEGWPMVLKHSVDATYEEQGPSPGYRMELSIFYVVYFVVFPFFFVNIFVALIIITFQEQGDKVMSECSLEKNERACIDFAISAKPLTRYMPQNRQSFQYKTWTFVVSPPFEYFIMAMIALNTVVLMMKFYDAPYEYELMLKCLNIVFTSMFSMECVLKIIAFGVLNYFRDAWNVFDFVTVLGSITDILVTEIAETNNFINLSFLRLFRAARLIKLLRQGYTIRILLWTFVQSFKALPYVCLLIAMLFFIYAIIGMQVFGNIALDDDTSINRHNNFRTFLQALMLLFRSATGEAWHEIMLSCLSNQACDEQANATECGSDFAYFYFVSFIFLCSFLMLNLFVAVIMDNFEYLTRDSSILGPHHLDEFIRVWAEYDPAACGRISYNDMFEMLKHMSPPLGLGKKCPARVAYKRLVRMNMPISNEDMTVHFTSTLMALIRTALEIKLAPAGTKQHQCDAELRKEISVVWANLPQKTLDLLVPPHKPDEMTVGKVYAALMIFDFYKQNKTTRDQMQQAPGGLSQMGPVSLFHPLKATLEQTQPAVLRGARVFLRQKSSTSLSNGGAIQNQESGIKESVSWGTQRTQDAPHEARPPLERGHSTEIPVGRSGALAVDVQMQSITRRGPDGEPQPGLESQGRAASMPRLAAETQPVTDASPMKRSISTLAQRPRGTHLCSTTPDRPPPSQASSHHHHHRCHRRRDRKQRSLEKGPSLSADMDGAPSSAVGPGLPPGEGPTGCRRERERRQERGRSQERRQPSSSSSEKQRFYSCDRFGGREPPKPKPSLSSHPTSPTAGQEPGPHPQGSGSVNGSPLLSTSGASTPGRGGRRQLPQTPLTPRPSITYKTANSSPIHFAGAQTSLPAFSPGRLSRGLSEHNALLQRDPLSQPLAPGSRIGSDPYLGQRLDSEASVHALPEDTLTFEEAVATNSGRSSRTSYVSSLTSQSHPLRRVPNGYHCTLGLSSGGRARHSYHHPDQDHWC

SMILES | inhibition [1] [%] | also measured
O=C(CNc1cccc(Cl)c1)N1CCCN(Cc2nc3ccccc3[nH]2)CC1 | 40.9 | 
COc1ccccc1NCC(=O)N1CCCN(Cc2nc3ccccc3[nH]2)CC1 | 8.29 | 
Cc1cccc(C)c1NC(=O)CN1CCCN(Cc2nc3ccccc3[nH]2)CC1 | 39.8 | 
Cc1ccc(NCC(=O)N2CCCN(Cc3nc4ccccc4[nH]3)CC2)c(C)c1 | 21.1 | 
COCC(=O)O[C@]1(CCN(C)CCCc2nc3ccccc3[nH]2)CCc2cc(F)ccc2[C@@H]1C(C)C [MIBEFRADIL] |  | IC50 [2]: 1340 nM
O=C(CN1CCCN(Cc2nc3ccccc3[nH]2)CC1)Nc1cccc(Cl)c1 | 41.7 | 
O=C(CN1CCCN(Cc2nc3ccccc3[nH]2)CC1)Nc1ccc(F)cc1 | 46.6 | 
COc1ccc(NCC(=O)N2CCCN(Cc3nc4ccccc4[nH]3)CC2)cc1 | 0.92 | 
O=C(CNc1ccc(Cl)cc1)N1CCCN(Cc2nc3ccccc3[nH]2)CC1 | 36.9 | 
O=C(CNc1cccc(C(F)(F)F)c1)N1CCCN(Cc2nc3ccccc3[nH]2)CC1 | 27.3 | 
Cc1cccc(NCC(=O)N2CCCN(Cc3nc4ccccc4[nH]3)CC2)c1 | 8.48 | 
O=C(CNc1ccc(F)cc1)N1CCCN(Cc2nc3ccccc3[nH]2)CC1 | 12.8 | 
COc1cccc(NCC(=O)N2CCCN(Cc3nc4ccccc4[nH]3)CC2)c1 | 1.54 | 
O=C(CN1CCCN(Cc2nc3ccccc3[nH]2)CC1)Nc1ccccc1F | 32.4 | 
Cc1ccc(NCC(=O)N2CCCN(Cc3nc4ccccc4[nH]3)CC2)cc1C | 16.5 | 
O=C(CN1CCCN(Cc2nc3ccccc3[nH]2)CC1)Nc1ccccc1Cl | 56.8 | IC50 [3]: 1470 nM
Cc1ccc(NCC(=O)N2CCCN(Cc3nc4ccccc4[nH]3)CC2)cc1 | 16.4 | 
Cc1ccccc1NC(=O)CN1CCCN(Cc2nc3ccccc3[nH]2)CC1 | 51.8 | 
Cc1ccc(NC(=O)CN2CCCN(Cc3nc4ccccc4[nH]3)CC2)cc1 | 44.8 | 
COc1ccccc1NC(=O)CN1CCCN(Cc2nc3ccccc3[nH]2)CC1 | 59.1 | IC50 [3]: 12600 nM

SMILES | inhibition [1] [%] | also measured
O=C(CNc1ccccc1C(F)(F)F)N1CCCN(Cc2nc3ccccc3[nH]2)CC1 | 66 | IC50 [3]: 3170 nM; IC50 [4]: 1320 nM
O=C(CN1CCCN(Cc2nc3ccccc3[nH]2)CC1)Nc1cccc(F)c1 | 46.4 | 
COc1cccc(NC(=O)CN2CCCN(Cc3nc4ccccc4[nH]3)CC2)c1 | 46.1 | 
Cc1cccc(C)c1NCC(=O)N1CCCN(Cc2nc3ccccc3[nH]2)CC1 | 29.5 | 
CCc1cccc(CC)c1NCC(=O)N1CCCN(Cc2nc3ccccc3[nH]2)CC1 | 62.4 | IC50 [3]: 4000 nM
O=C(CN1CCCN(Cc2nc3ccccc3[nH]2)CC1)Nc1ccc(Cl)cc1 | 51.3 | 
COc1ccc(NC(=O)CN2CCCN(Cc3nc4ccccc4[nH]3)CC2)cc1 | 32.4 | 
O=C(CNc1cccc(F)c1)N1CCCN(Cc2nc3ccccc3[nH]2)CC1 | 7.52 | 
Cc1cccc(NC(=O)CN2CCCN(Cc3nc4ccccc4[nH]3)CC2)c1 | 54.8 | 
O=C(CNc1ccc(C(F)(F)F)cc1)N1CCCN(Cc2nc3ccccc3[nH]2)CC1 | 28.2 | 
O=C(CN1CCCN(Cc2nc3ccccc3[nH]2)CC1)Nc1ccc(C(F)(F)F)cc1 | 60.7 | Cmax [5]: 2280 ng/mL; IC50 [3]: 1230 nM; IC50 [4]: 4970 nM; half-life [6]: 5.67 h; half-life [7]: 4.34 h; bioavailability [8]: 43.4%; Tmax [9]: 2 h; IC50 [2]: 28700 nM; Kp [10]: 0.105; Vd [11]: 2.33 L/kg; Kp [12]: 0.438
O=C(CN1CCCN(Cc2nc3ccccc3[nH]2)CC1)Nc1ccccc1C(F)(F)F | 41.7 | 
Cc1ccccc1NCC(=O)N1CCCN(Cc2nc3ccccc3[nH]2)CC1 | 7.04 | 
O=C(CNc1ccccc1F)N1CCCN(Cc2nc3ccccc3[nH]2)CC1 | 22.3 | 
CCc1cccc(CC)c1NC(=O)CN1CCCN(Cc2nc3ccccc3[nH]2)CC1 | 57.4 | IC50 [3]: 2080 nM
O=C(CN1CCCN(Cc2nc3ccccc3[nH]2)CC1)Nc1cccc(C(F)(F)F)c1 | 60.1 | 
Cc1ccc(NC(=O)CN2CCCN(Cc3nc4ccccc4[nH]3)CC2)c(C)c1 | 47.6 | 
Cc1ccc(NC(=O)CN2CCCN(Cc3nc4ccccc4[nH]3)CC2)cc1C | 56.2 | IC50 [3]: 2390 nM
O=C(CNc1ccccc1Cl)N1CCCN(Cc2nc3ccccc3[nH]2)CC1 | 32.2 | 
